In ChEMBL document CHEMBL3784931, “Synthesis and evaluation of novel angiotensin II receptor 1 antagonists as anti-hypertension drugs” (Bioorg Med Chem, 2016):

Molecular target: T1, Type-1 angiotensin II receptor A (Rattus norvegicus, UniProt P25095)
T1 sequence (P25095 whole entry): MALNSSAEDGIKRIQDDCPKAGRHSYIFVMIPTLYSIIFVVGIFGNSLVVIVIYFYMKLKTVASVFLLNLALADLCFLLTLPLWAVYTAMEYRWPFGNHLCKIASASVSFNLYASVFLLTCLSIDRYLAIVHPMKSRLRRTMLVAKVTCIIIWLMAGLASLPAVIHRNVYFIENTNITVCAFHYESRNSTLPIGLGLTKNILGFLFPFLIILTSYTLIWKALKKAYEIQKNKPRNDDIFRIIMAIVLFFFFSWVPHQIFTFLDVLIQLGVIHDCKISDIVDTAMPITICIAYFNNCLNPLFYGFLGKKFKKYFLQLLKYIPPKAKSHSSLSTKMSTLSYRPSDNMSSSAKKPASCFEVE
Assay: Displacement of [125I]-Ang II from Angiotensin 2 type-1A receptor in rat vascular smooth muscle cells after 150 mins by gamma counting method
Procedure, shortened: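 Rat vascular smooth muscle cells (passages 3–6) were seeded at 10⁶ cells/well and grown at 37 °C in 5% CO₂. Nonspecific binding was taken with 1 µM Ang II. Cells were washed three times, lysed 10 min in 0.1 M NaOH, and bound radioactivity was gamma counted.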

| IC50 | Ki | Structure (SMILES) |
| --- | --- | --- |
| 5.94 nM | 4.3 nM | CCCCc1nc(Cl)c(CO)n1Cc1ccc(-c2ccccc2-c2noc(=O)[nH]2)cc1 |
| 4.32 nM | 3.13 nM | CCCCc1nc(Cl)c(C=O)n1Cc1ccc(-c2ccccc2-c2noc(=O)[nH]2)cc1 |
